Assay results from different studies.

Nc1ccccc1NC(=O)c1ccc(CNc2ccc(NC3=C(Cl)C(=O)c4cccnc4C3=O)cc2)cc1
IC50 (M-phase inducer phosphatase 3 (Homo sapiens, UniProt P30307); enzyme activity, inhibitor): 0.23 µM

CCOC(=O)[C@H]1O[C@@H]1C(=O)N[C@@H](CC(C)C)C(=O)NCCC(C)C
IC50 (Cathepsin B (CTSB, Homo sapiens, UniProt P07858); enzyme activity, inhibitor): 0.012 µM

COc1ccc2[nH]c(C(=O)Nc3nc(CC(=O)O)cs3)cc2c1
IC50 (Cyclin-dependent kinase 2 (CDK2, Homo sapiens, UniProt P24941); enzyme activity, inhibitor, ELISA): 3.19 µM

CCOc1nc(-c2cccc(O)c2)cc(-c2cc3cc(OC)ccc3nc2N2CCOCC2)c1C#N
IC50 (Serine/threonine-protein kinase pim-1 (PIM1, Homo sapiens, UniProt P11309); enzyme activity, inhibitor): 0.11 µM

CC(C)Oc1ccc(S(=O)(=O)c2ccc(Oc3cc(OCC(N)=O)c(C(=O)C(Cl)Cl)cc3[N+](=O)[O-])cc2)cc1
IC50 ([Pyruvate dehydrogenase (acetyl-transferring)] kinase isozyme 4, mitochondrial (PDK4, Homo sapiens, UniProt Q16654); enzyme activity, inhibitor, ATP luminescence): 17.2 µM

CC(=O)Nc1c(N)nc(SCC(=O)NN)[nH]c1=O
IC50 (Cyclin-dependent kinase 2, with cyclin A2 (CDK2, Homo sapiens, UniProt P24941); enzyme activity, inhibitor): 0.172 µM

CC(=O)N[C@@H]1[C@@H](O[C@@H]2O[C@H](CO)[C@H](O)[C@H](O[C@H]3O[C@H](CO)[C@H](O)[C@H](O)[C@H]3O)[C@H]2O[C@@H]2O[C@@H](C)[C@@H](O)[C@@H](O)[C@@H]2O)[C@H](O)[C@@H](CO)O[C@H]1O
Kd (Galectin-4, N-terminal domain (LGALS4, Homo sapiens, UniProt P56470); binding, NMR): 200 µM

NCCCNc1ncnc2c1ncn2[C@@H]1O[C@H](CN(CC#Cc2cccc(C(N)=O)c2)CC[C@H](N)C(=O)O)[C@@H](O)[C@H]1O
IC50 (Nicotinamide N-methyltransferase (NNMT, Homo sapiens, UniProt P40261); enzyme activity, inhibitor, fluorescence): 0.15 µM

CC(=O)NC1C(OC2C(O)C(CO)OC(OC3C(CO)OC(O)C(O)C3O)C2OC2OC(C)C(O)C(O)C2O)OC(CO)C(O)C1O (centres unmarked)
Kd (Galectin-4, C-terminal domain (LGALS4, Homo sapiens, UniProt P56470); binding, NMR): 63 µM

Cc1ccc2oc(=O)cc(NCCO)c2c1
IC50 (Alpha-1A adrenergic receptor (Adra1a, Rattus norvegicus, UniProt P43140); calcium signal, antagonist): 1820 µM

COc1cc(N2CCC(N3CCN(C)CC3)CC2)ccc1Nc1ncc(Cl)c(Nc2ccccc2P(C)(C)=O)n1
Ki (Multidrug and toxin extrusion protein 1 (SLC47A1, Homo sapiens, UniProt Q96FL8); transporter uptake, inhibitor): 0.78 µM
